In ChEMBL document CHEMBL5236602, “Synthesis and Characterization of NUC-7738, an Aryloxy Phosphoramidate of 3'-Deoxyadenosine, as a Potential Anticancer Agent” (J Med Chem, 2022):
Activity calls are given as the source filed them. No cut-off for these calls is given here.

Assays:
CCRF-CEM [1] = assay: Cytotoxicity against human CCRF-CEM cells assessed as cell death incubated for 72 hrs by MTS assay; type: functional; details: read-out: LC50 (the source's name)
Summary of the method: (§1)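 Contracted MTS assay. Cells seeded the day before treatment and exposed 72 h to nine serial concentrations (3.16-fold steps, top 198 μM), tested in duplicate. MTS added, then 4 h at 37 °C and absorbance read. LC50 is the concentration killing 50% of cells. MI% is the maximum inhibition over the tested range.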

CCRF-CEM [2] = assay: Cytotoxicity against human CCRF-CEM cells assessed as maximum cell growth inhibition incubated for 72 hrs by MTS assay relative to control; type: functional
Summary of the method: (§2)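 Cells from the 20-line panel were seeded the day before dosing, then exposed to compound for 72 h. MTS was added, followed by 4 h at 37 °C, and absorbance was read. Nine serial 3.16-fold dilutions were tested, top 198 μM, in duplicate. MI% is the maximum inhibitory effect across the tested concentration range.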

HL-60 [3] = assay: Cytotoxicity against human HL-60 cells assessed as cell death incubated for 72 hrs by MTS assay; type: functional; details: read-out: LC50 (the source's name); summary of the method: as §1
KG-1 = assay: Cytotoxicity against human KG-1 cells assessed as maximum cell growth inhibition incubated for 72 hrs by MTS assay relative to control; type: functional; summary of the method: as §2
MOLT-4 = assay: Cytotoxicity against human MOLT-4 cells assessed as cell death incubated for 72 hrs by MTS assay; type: functional; details: read-out: LC50 (the source's name); summary of the method: as §1
K562 [4] = assay: Cytotoxicity against human K562 cells assessed as cell death incubated for 72 hrs by MTS assay; type: functional; details: read-out: LC50 (the source's name); summary of the method: as §1
K562 [5] = assay: Cytotoxicity against human K562 cells assessed as maximum cell growth inhibition incubated for 72 hrs by MTS assay relative to control; type: functional; summary of the method: as §2
MV4-11 [6] = assay: Cytotoxicity against human MV4-11 cells assessed as cell death incubated for 72 hrs by MTS assay; type: functional; details: read-out: LC50 (the source's name); summary of the method: as §1
MV4-11 [7] = assay: Cytotoxicity against human MV4-11 cells assessed as maximum cell growth inhibition incubated for 72 hrs by MTS assay relative to control; type: functional; summary of the method: as §2
THP-1 = assay: Cytotoxicity against human THP-1 cells assessed as maximum cell growth inhibition incubated for 72 hrs by MTS assay relative to control; type: functional; summary of the method: as §2
HEL 92.1.7 = assay: Cytotoxicity against human HEL 92.1.7 cells assessed as maximum cell growth inhibition incubated for 72 hrs by MTS assay relative to control; type: functional; summary of the method: as §2
NCI-H929 = assay: Cytotoxicity against human NCI-H929 cells assessed as maximum cell growth inhibition incubated for 72 hrs by MTS assay relative to control; type: functional; summary of the method: as §2
RPMI-8226 = assay: Cytotoxicity against human RPMI-8226 cells assessed as maximum cell growth inhibition incubated for 72 hrs by MTS assay relative to control; type: functional; summary of the method: as §2
Jurkat [8] = assay: Cytotoxicity against human Jurkat cells assessed as cell death incubated for 72 hrs by MTS assay; type: functional; details: read-out: LC50 (the source's name); summary of the method: as §1
Z-138 [9] = assay: Cytotoxicity against human Z138 cells assessed as cell death incubated for 72 hrs by MTS assay; type: functional; details: read-out: LC50 (the source's name); summary of the method: as §1
Z-138 [10] = assay: Cytotoxicity against human Z138 cells assessed as maximum cell growth inhibition incubated for 72 hrs by MTS assay relative to control; type: functional; summary of the method: as §2
RL [11] = assay: Cytotoxicity against human RL cells assessed as cell death incubated for 72 hrs by MTS assay; type: functional; details: read-out: LC50 (the source's name); summary of the method: as §1
RL [12] = assay: Cytotoxicity against human RL cells assessed as maximum cell growth inhibition incubated for 72 hrs by MTS assay relative to control; type: functional; summary of the method: as §2
[13] = Cytotoxicity against human HS 445 cells assessed as maximum cell growth inhibition incubated for 72 hrs by MTS assay relative to control; type: functional; summary of the method: as §2
HepG2 = assay: Cytotoxicity against human HepG2 cells assessed as maximum cell growth inhibition incubated for 72 hrs by MTS assay relative to control; type: functional; summary of the method: as §2
MCF7 = assay: Cytotoxicity against human MCF7 cells assessed as cell death incubated for 72 hrs by MTS assay; type: functional; details: read-out: LC50 (the source's name); summary of the method: as §1
BXPC-3 = assay: Cytotoxicity against human BXPC-3 cells assessed as maximum cell growth inhibition incubated for 72 hrs by MTS assay relative to control; type: functional; summary of the method: as §2
HT-29 [14] = assay: Cytotoxicity against human HT-29 cells assessed as cell death incubated for 72 hrs by MTS assay; type: functional; details: read-out: LC50 (the source's name); summary of the method: as §1
HT-29 [15] = assay: Cytotoxicity against human HT-29 cells assessed as maximum cell growth inhibition incubated for 72 hrs by MTS assay relative to control; type: functional; summary of the method: as §2
MIA PaCa-2 [16] = assay: Cytotoxicity against human MIA PaCa-2 cells assessed as cell death incubated for 72 hrs by MTS assay; type: functional; details: read-out: LC50 (the source's name); summary of the method: as §1
MIA PaCa-2 [17] = assay: Cytotoxicity against human MIA PaCa-2 cells assessed as maximum cell growth inhibition incubated for 72 hrs by MTS assay relative to control; type: functional; summary of the method: as §2
SW-620 [18] = assay: Cytotoxicity against human SW620 cells assessed as cell death incubated for 72 hrs by MTS assay; type: functional; details: read-out: LC50 (the source's name); summary of the method: as §1
SW-620 [19] = assay: Cytotoxicity against human SW620 cells assessed as maximum cell growth inhibition incubated for 72 hrs by MTS assay relative to control; type: functional; summary of the method: as §2
RL [20] = assay: Potency index, ratio of 3'-Deoxyadenosine LC50 to test compound LC50 for cytotoxicity against human RL cells assessed as cell death incubated for 72 hrs by MTS assay; type: functional
HL-60 [21] = assay: Potency index, ratio of 3'-Deoxyadenosine LC50 to test compound LC50 for cytotoxicity against human HL-60 cells assessed as cell death incubated for 72 hrs by MTS assay; type: functional
K562 [22] = assay: Potency index, ratio of 3'-Deoxyadenosine LC50 to test compound LC50 for cytotoxicity against human K562 cells assessed as cell death incubated for 72 hrs by MTS assay; type: functional
Jurkat [23] = assay: Potency index, ratio of 3'-Deoxyadenosine LC50 to test compound LC50 for cytotoxicity against human Jurkat cells assessed as cell death incubated for 72 hrs by MTS assay; type: functional
CCRF-CEM [24] = assay: Potency index, ratio of 3'-Deoxyadenosine LC50 to test compound LC50 for cytotoxicity against human CCRF-CEM cells assessed as cell death incubated for 72 hrs by MTS assay; type: functional
[25] = Prodrug conversion in human HL-60 cells assessed as fold increase in 3'-dATP level at 50 uM incubated for 2 hrs by LC-MS/MS analysis relative to 3'-Deoxyadenosine; type: ADME, cell-based; details: hl-60, 2 h
[26] = Prodrug conversion in human RL cells assessed as fold increase in 3'-dATP level at 50 uM incubated for 2 hrs by LC-MS/MS analysis relative to 3'-Deoxyadenosine; type: ADME, cell-based
CCRF-CEM [27] = assay: Cytotoxicity against deoxynucleotidyl transferase-positive human CCRF-CEM cells assessed as cell death preincubated with adenosine deaminase inhibitor, EHNA for 5 mins followed by compound addition and […]; type: functional, cell-based
RL [28] = assay: Cytotoxicity against deoxynucleotidyl transferase-negative human RL cells assessed as cell death preincubated with adenosine deaminase inhibitor, EHNA for 5 mins followed by compound addition and […]; type: functional, cell-based
RL [29] = assay: Cytotoxicity against deoxynucleotidyl transferase-negative human RL cells assessed as cell death preincubated with adenosine kinase inhibitor, A-134974 for 5 mins followed by compound addition and […]; type: functional, cell-based
[30] = Metabolic stability in pooled cryopreserved human hepatocytes assessed as half life at 1 uM incubated for 60 mins by HPLC-MS/MS analysis; type: ADME, cell-based, Hepatocyte
Summary of the method: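 Pooled cryopreserved human hepatocytes were thawed, washed and resuspended in Krebs–Henseleit buffer, pH 7.3. Compound was added at 1 μM final and incubated 0 and 60 min at 37 °C/5% CO2. Reactions were stopped with acetonitrile, centrifuged, and the supernatant analysed by HPLC-MS/MS.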

Leukemic stem cell = assay: Cytotoxicity against human leukemic stem cells (Lin-/CD34+/CD38-/CD123+) in myeloid leukemia cell line KG-1a assessed as reduction in LSC population at >1 uM incubated for 72 hrs

Work on `C[C@@H](NP(=O)(OC[C@@H]1C[C@@H](O)[C@H](n2cnc3c(N)ncnc32)O1)Oc1cccc2ccccc12)C(=O)OCc1ccccc1` (stereo not given in full) yielded a CC50 (CCRF-CEM [1]) of 1170 nM, an Imax (CCRF-CEM [2]) of 100% and a CC50 (HL-60 [3]) of 6.37 µM. It also gave an Imax (KG-1) of 100%, a CC50 (MOLT-4) of 320 nM and a CC50 (K562 [4]) of 4.93 µM. For the same compound, the Imax (K562 [5]) was 97%, the CC50 (MV4-11 [6]) was 1480 nM and the Imax (MV4-11 [7]) was 99%. The Imax (THP-1) was 99%, the Imax (HEL 92.1.7) was 98% and the Imax (NCI-H929) was 99%. The Imax (RPMI-8226) was 102%, the CC50 (Jurkat [8]) was 900 nM and the CC50 (Z-138 [9]) was 6.32 µM. For the same compound, the Imax (Z-138 [10]) was 100%, the CC50 (RL [11]) was 1680 nM and the Imax (RL [12]) was 96%. The Imax [13] was 96%, the Imax (HepG2) was 95% and the CC50 (MCF7) was 1390 nM. For the same compound, the Imax (BXPC-3) was 90%, the CC50 (HT-29 [14]) was 7.52 µM and the Imax (HT-29 [15]) was 98%. The CC50 (MIA PaCa-2 [16]) was 3.73 µM, the Imax (MIA PaCa-2 [17]) was 98% and the CC50 (SW-620 [18]) was 11.4 µM. It also gave an Imax (SW-620 [19]) of 93%, a RatioLC50 (RL [20]) of 3 and a RatioLC50 (HL-60 [21]) of 3. The RatioLC50 (K562 [22]) was 3, the RatioLC50 (Jurkat [23]) was 200 and the RatioLC50 (CCRF-CEM [24]) was 3. For the same compound, the “fold change (FC)” value [25] was 3, the “fold change (FC)” value [26] was 3 and the Activity (CCRF-CEM [27]) was “Active”. The Activity (RL [28]) was “Active”, the Activity (RL [29]) was “Active” and the half-life at 1 µM [30] was 43.4 min. For the same compound, the Activity (Leukemic stem cell) was “inactive”.
